Reference: ChEMBL document CHEMBL1687720 (Antimicrob Agents Chemother, 2009)

How the values were obtained:
Plasmodium falciparum [1] = test: Antiplasmodial activity against chloroquine-sensitive Plasmodium falciparum 3D7 assessed as inhibition of trophozoite stage parasite growth at 526 nM after 24 hrs by [3H]hypoxanthine incorporation assay; format: functional; details: 3D7, read-out: GI
Outline: (§1)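 P. falciparum 3D7 is synchronized with sorbitol. […] Cells are washed four times, then labelled with [3H]hypoxanthine for 24 h. Growth is given as % of untreated control for each stage, in triplicate.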

Plasmodium falciparum [2] = test: Antiplasmodial activity against chloroquine-sensitive Plasmodium falciparum 3D7 assessed as inhibition of schizont stage parasite growth at 526 nM after 24 hrs by [3H]hypoxanthine incorporation assay; format: functional; details: read-out: GI; outline: as §1
Plasmodium falciparum [3] = test: Upregulation of selenoprotein-1 mRNA level in Plasmodium falciparum 3D7 trophozoites at 126 nM after 12 hrs by RT-qPCR analysis relative to untreated control; format: functional
Outline: (§2)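 Synchronized 3D7 trophozoites in RPMI/Albumax culture at 37°C under 3% O2, 3% CO2 were exposed 12, 15 or 18 h, then harvested by 0.02% saponin lysis. RNA was reverse-transcribed and analyzed by real-time PCR in quadruplicate. Quantification used ΔΔCT with 18S rRNA reference (LDH also checked), expressed as % of untreated control.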

Plasmodium falciparum [4] = test: Upregulation of glutathione synthetase mRNA level in Plasmodium falciparum 3D7 trophozoites at 126 nM after 15 hrs by RT-qPCR analysis relative to untreated control; format: functional; outline: as §2
Plasmodium falciparum [5] = test: Upregulation of glutathione synthetase mRNA level in Plasmodium falciparum 3D7 trophozoites at 126 nM after 18 hrs by RT-qPCR analysis relative to untreated control; format: functional; outline: as §2
Plasmodium falciparum [6] = test: Upregulation of Heat shock protein mRNA level in Plasmodium falciparum 3D7 trophozoites at 126 nM by RT-qPCR analysis relative to untreated control; format: functional; outline: as §2
[7] = Cytotoxicity against human A549 cells assessed as reduction in viable cells at 60 uM by Trypan blue assay; format: cell-based; details: read-out: INH
Outline: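 A549 cells are grown in DMEM with 10% FCS at 37°C and 5% CO2, and treated for 24 h. They are washed in cold PBS and trypsinized. Viable and nonviable cells are counted by trypan blue exclusion on a hemocytometer.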

A549 [8] = test: Effect on thioredoxin reductase expression in human A549 cells assessed as transcript level at 5 nM after 24 hrs by RT-qPCR analysis relative to untreated control; format: functional; details: in the assay text read “5 µM” for “5 nM”
Outline: (§3)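 A549 cells are seeded at 2.5 × 10^5 per 25-cm2 well. At 40–45% confluence they are treated for 24 h with 166 or 662 μM, 158 or 315 μM, or 5 or 24 μM compound; controls receive <5% DMSO. Total RNA is DNase-treated and qRT-PCR is run in quadruplicate. Values are normalized to GAPDH and given as % of untreated control.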

A549 [9] = test: Effect on glutathione reductase expression in human A549 cells assessed as transcript level at 5 nM after 24 hrs by RT-qPCR analysis relative to untreated control; format: functional; details: in the assay text read “5 µM” for “5 nM”; outline: as §3
A549 [10] = test: Effect on glutathione reductase expression in human A549 cells assessed as transcript level at 24 nM after 24 hrs by RT-qPCR analysis relative to untreated control; format: functional; details: in the assay text read “24 µM” for “24 nM”; outline: as §3
A549 [11] = test: Effect on glutathione peroxidase expression in human A549 cells assessed as transcript level at 24 nM after 24 hrs by RT-qPCR analysis relative to untreated control; format: functional; details: in the assay text read “24 µM” for “24 nM”; outline: as §3
A549 [12] = test: Inhibition of glutathione S-transferase in human A549 cells assessed as enzyme activity at 24 µM after 24 hrs relative to untreated control; set-up: scale not given: the % may be the effect or the level left
Thioredoxin reductase = Thioredoxin reductase (Homo sapiens, UniProt Q16881+Q9NNW7+Q86VQ6); test: Inhibition of thioredoxin reductase in human A549 cells assessed as enzyme activity at 5 µM after 24 hrs by DTNB assay relative to untreated control; set-up: scale not given: the % may be the effect or the level left
A549 [13] = test: Effect on glutathione peroxidase expression in human A549 cells assessed as transcript level at 5 µM after 24 hrs by RT-qPCR analysis relative to untreated control
Plasmodium falciparum [14] = test: Antiplasmodial activity against chloroquine-resistant Plasmodium falciparum K1 in presence of artemisinin; format: functional
Plasmodium falciparum [15] = test: Antiplasmodial activity against chloroquine-resistant Plasmodium falciparum K1 in presence of artemether; format: functional
Plasmodium falciparum [16] = test: Antiplasmodial activity against chloroquine-resistant Plasmodium falciparum K1 in presence of premaquine; format: functional
Plasmodium falciparum [17] = test: Antiplasmodial activity against chloroquine-resistant Plasmodium falciparum K1 in presence of quinine; format: functional
[18] = molecular target: T1, Glutathione reductase, mitochondrial (Homo sapiens) (UniProt P00390); test: Inhibition of glutathione reductase in human A549 cells assessed as enzyme activity at 166 µM after 24 hrs relative to untreated control; set-up: scale not given: the % may be the effect or the level left
T1 sequence (whole entry): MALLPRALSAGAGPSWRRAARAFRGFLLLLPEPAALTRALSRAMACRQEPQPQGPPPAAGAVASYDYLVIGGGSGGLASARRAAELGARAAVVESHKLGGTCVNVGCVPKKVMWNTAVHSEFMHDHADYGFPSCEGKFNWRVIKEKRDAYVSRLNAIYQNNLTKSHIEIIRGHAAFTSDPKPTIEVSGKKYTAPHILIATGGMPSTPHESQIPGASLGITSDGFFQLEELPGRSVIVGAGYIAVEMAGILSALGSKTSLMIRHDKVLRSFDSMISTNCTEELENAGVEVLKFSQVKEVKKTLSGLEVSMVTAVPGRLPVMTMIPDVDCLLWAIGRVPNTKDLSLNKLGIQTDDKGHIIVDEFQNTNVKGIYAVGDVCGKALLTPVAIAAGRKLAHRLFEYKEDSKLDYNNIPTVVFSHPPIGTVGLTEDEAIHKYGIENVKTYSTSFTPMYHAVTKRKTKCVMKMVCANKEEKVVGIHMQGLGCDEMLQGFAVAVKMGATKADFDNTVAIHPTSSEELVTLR

A549 [19] = test: Inhibition of glutathione peroxidase in human A549 cells assessed as enzyme activity at 166 µM after 24 hrs relative to untreated control; set-up: scale not given: the % may be the effect or the level left
A549 [20] = test: Effect on glutathione S-transferase expression in human A549 cells assessed as transcript level at 158 nM after 24 hrs by RT-qPCR analysis relative to untreated control; format: functional; details: in the assay text read “158 µM” for “158 nM”; outline: as §3
A549 [21] = test: Effect on glutathione S-transferase expression in human A549 cells assessed as transcript level at 315 nM after 24 hrs by RT-qPCR analysis relative to untreated control; format: functional; details: in the assay text read “315 µM” for “315 nM”; outline: as §3
A549 [22] = test: Inhibition of glutathione S-transferase in human A549 cells assessed as enzyme activity at 158 µM after 24 hrs relative to untreated control; set-up: scale not given: the % may be the effect or the level left

Q: Which inhibition of growth at 0.526 µM (Plasmodium falciparum [1]) does the source give for `O=c1oc2c(O)c(O)c(O)c3c(=O)oc4c(O)c(O)c(O)c1c4c23` [CORULEOELLAGIC ACID] here?
A: > 95%

Q: What about the inhibition of growth at 0.526 µM (Plasmodium falciparum [2]) of the same compound?
A: 39%

Q: What about the Activity (Plasmodium falciparum [3]) of the same compound?
A: 160%

Q: What about the Activity (Plasmodium falciparum [4]) of the same compound?
A: 128%

Q: What about the Activity (Plasmodium falciparum [5]) of the same compound?
A: 128%

Q: What about the Activity (Plasmodium falciparum [6]) of the same compound?
A: 158%

Q: And the cytotoxicity at 60 µM [7]?
A: 50%

Q: What about the Activity (A549 [8]) of the same compound?
A: 76%

Q: What about the Activity (A549 [9]) of the same compound?
A: 77%

Q: What about the Activity (A549 [10]) of the same compound?
A: 84%

Q: What about the Activity (A549 [11]) of the same compound?
A: 71%

Q: What about the Activity (A549 [12]) of the same compound?
A: 106%

Q: And the Activity (Thioredoxin reductase)?
A: 42%

Q: What about the Activity (A549 [13]) of the same compound?
A: 51%

Q: Which FIC50 (Plasmodium falciparum [14]) does the source give for `O=c1oc2c(O)c(O)cc3c(=O)oc4c(O)c(O)cc1c4c23` [ELLAGIC ACID] here?
A: 1

Q: And the FIC50 (Plasmodium falciparum [15])?
A: 1

Q: And the FIC50 (Plasmodium falciparum [16])?
A: 1

Q: What about the FIC50 (Plasmodium falciparum [17]) of the same compound?
A: 1

Q: And the Activity [18]?
A: 87%

Q: What about the Activity (A549 [19]) of the same compound?
A: 86%

Q: Which results are given for `O=c1oc2c(O)c(O)c(O)c3c(=O)oc4c(O)c(O)cc1c4c23` [FLAVELLAGIC ACID]?
A: Activity (A549 [20]): 115%; Activity (A549 [21]): 164%; Activity (A549 [22]): 99%
